Values after ≈ are worked out from the molar mass of the structure shown.
Assays:
[1] = test system: Mycobacterium tuberculosis; assay: Growth inhibition of Mycobacterium bovis BCG ATCC 35743 at dormant stage at 1.56 ug/ml measured after 12 days by nitrate reductase dye based two fold dilution method relative to control; type: functional; settings: BCG str. ATCC 35743, 288 h, read-out: GI
In short: (§1)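 M. bovis BCG was grown in Dubos medium and assayed in Mycobacterium pheli minimal medium (pH 6.6), with compounds from DMSO stocks. Incubation lasted 8 days for active and 12 days for dormant cultures. Viability was read by nitrate reductase at 540 nm against cell-free blanks, with vehicle set as 100% growth. Primary screen was at 30, 10 and 3 µg/ml, in triplicate, mean ± SD. MIC was taken from dose-response curves.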

[2] = test system: Mycobacterium tuberculosis; assay: Growth inhibition of Mycobacterium bovis BCG ATCC 35743 at active stage at 3.13 ug/ml measured after 8 days by nitrate reductase dye based two fold dilution method relative to control; type: functional; settings: BCG str. ATCC 35743, 192 h, read-out: GI; in short: as §1
Candida albicans = assay: Antifungal activity against Candida albicans NCIM 3471 by standard agar method; type: functional
In short: (§2)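 MICs determined by standard agar method; DMSO as solvent control.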

Pseudomonas fluorescens [3] = assay: Growth inhibition of Pseudomonas fluorescens NCIM 2036 at 10 ug/ml measured after 8 hrs relative to control; type: functional; settings: NCIM 2036, 8 h, read-out: GI
In short: (§3)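 Bacteria grown in LB at 37 °C and 180 rpm to OD 1. Compounds added to wells, then 0.1% inoculum of 1 OD culture (620 nm). Growth read as OD at 620 nm after 8 h for gram-negative and after 12 h for gram-positive strains.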

Bacillus subtilis [4] = assay: Antibacterial activity against Bacillus subtilis NCIM 2079 measured after 12 hrs; type: functional; settings: NCIM 2079, 12 h; in short: as §3
Escherichia coli [5] = assay: Growth inhibition of Escherichia coli NCIM 2688 at 3 ug/ml measured after 8 hrs relative to control; type: functional; settings: NCIM 2688, 8 h, read-out: GI; in short: as §3
[6] = Antifungal activity against Cryptococcus neoformans NCIM 576 by standard agar method; type: functional; in short: as §2
[7] = test system: Mycobacterium tuberculosis; assay: Growth inhibition of Mycobacterium tuberculosis H37Ra ATCC 25177 at active stage measured after 8 days by XTT dye based two fold dilution method; type: functional; settings: H37Ra ATCC 25177, 192 h
In short: (§4)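 MTB H37Ra was grown in Dubos medium, then exposed in Mycobacterium pheli minimal medium (pH 6.6) to compounds dissolved in DMSO. The assay ended on day 8 (active) or day 12 (dormant). Viable cells were measured by XTT reduction menadione assay at 470 nm, blank-corrected, relative to vehicle control. Triplicates were expressed as mean ± SD. MIC came from dose-response curves.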

[8] = test system: Mycobacterium tuberculosis; assay: Growth inhibition of Mycobacterium bovis BCG ATCC 35743 at dormant stage at 30 ug/ml measured after 12 days by nitrate reductase dye based two fold dilution method relative to control; type: functional; settings: BCG str. ATCC 35743, 288 h, read-out: GI; in short: as §1
[9] = test system: Mycobacterium tuberculosis; assay: Growth inhibition of Mycobacterium bovis BCG ATCC 35743 at active stage at 6.25 ug/ml measured after 8 days by nitrate reductase dye based two fold dilution method relative to control; type: functional; settings: BCG str. ATCC 35743, 192 h, read-out: GI; in short: as §1
Pseudomonas fluorescens [10] = assay: Growth inhibition of Pseudomonas fluorescens NCIM 2036 at 3 ug/ml measured after 8 hrs relative to control; type: functional; settings: NCIM 2036, 8 h, read-out: GI; in short: as §3
Escherichia coli [11] = assay: Growth inhibition of Escherichia coli NCIM 2688 at 10 ug/ml measured after 8 hrs relative to control; type: functional; settings: NCIM 2688, 8 h, read-out: GI; in short: as §3
[12] = test system: Mycobacterium tuberculosis; assay: Growth inhibition of Mycobacterium bovis BCG ATCC 35743 at active stage at 100 ug/ml measured after 8 days by nitrate reductase dye based two fold dilution method relative to control; type: functional; settings: BCG str. ATCC 35743, 192 h, read-out: GI
[13] = Cytotoxicity against human PANC1 cells measured after 48 hrs by MTT assay; type: toxicity, cell-based, PANC-1
[14] = test system: Mycobacterium tuberculosis; assay: Growth inhibition of Mycobacterium bovis BCG ATCC 35743 at dormant stage at 100 ug/ml measured after 12 days by nitrate reductase dye based two fold dilution method relative to control; type: functional; settings: BCG str. ATCC 35743, 288 h, read-out: GI; in short: as §1
[15] = test system: Mycobacterium tuberculosis; assay: Growth inhibition of Mycobacterium tuberculosis H37Ra ATCC 25177 at active stage at 3.13 ug/ml measured after 8 days by XTT dye based two fold dilution method relative to control; type: functional; settings: H37Ra ATCC 25177, 192 h, read-out: GI; in short: as §4
[16] = test system: Mycobacterium tuberculosis; assay: Growth inhibition of Mycobacterium tuberculosis H37Ra ATCC 25177 at dormant stage at 50 ug/ml measured after 12 days by XTT dye based two fold dilution method relative to control; type: functional; settings: H37Ra ATCC 25177, 288 h, read-out: GI; in short: as §4
[17] = test system: Mycobacterium tuberculosis; assay: Growth inhibition of Mycobacterium bovis BCG ATCC 35743 at dormant stage at 10 ug/ml measured after 12 days by nitrate reductase dye based two fold dilution method relative to control; type: functional; settings: BCG str. ATCC 35743, 288 h, read-out: GI; in short: as §1
[18] = test system: Mycobacterium tuberculosis; assay: Growth inhibition of Mycobacterium bovis BCG ATCC 35743 at active stage at 25 ug/ml measured after 8 days by nitrate reductase dye based two fold dilution method relative to control; type: functional; settings: BCG str. ATCC 35743, 192 h, read-out: GI; in short: as §1
[19] = test system: Mycobacterium tuberculosis; assay: Growth inhibition of Mycobacterium bovis BCG ATCC 35743 at active stage at 0.78 ug/ml measured after 8 days by nitrate reductase dye based two fold dilution method relative to control; type: functional; settings: BCG str. ATCC 35743, 192 h, read-out: GI; in short: as §1
[20] = test system: Mycobacterium tuberculosis; assay: Growth inhibition of Mycobacterium tuberculosis H37Ra ATCC 25177 at dormant stage measured after 12 days by XTT dye based two fold dilution method; type: functional; settings: H37Ra ATCC 25177, 288 h; in short: as §4
[21] = test system: Mycobacterium tuberculosis; assay: Growth inhibition of Mycobacterium bovis BCG ATCC 35743 at dormant stage at 25 ug/ml measured after 12 days by nitrate reductase dye based two fold dilution method relative to control; type: functional; settings: BCG str. ATCC 35743, 288 h, read-out: GI; in short: as §1
[22] = test system: Mycobacterium tuberculosis; assay: Growth inhibition of Mycobacterium tuberculosis H37Ra ATCC 25177 at active stage at 100 ug/ml measured after 8 days by XTT dye based two fold dilution method relative to control; type: functional; settings: H37Ra ATCC 25177, 192 h, read-out: GI; in short: as §4
[23] = test system: Mycobacterium tuberculosis; assay: Growth inhibition of Mycobacterium bovis BCG ATCC 35743 at dormant stage at 3.13 ug/ml measured after 12 days by nitrate reductase dye based two fold dilution method relative to control; type: functional; settings: BCG str. ATCC 35743, 288 h, read-out: GI; in short: as §1
Bacillus subtilis [24] = assay: Growth inhibition of Bacillus subtilis NCIM 2079 at 3 ug/ml measured after 12 hrs relative to control; type: functional; settings: NCIM 2079, 12 h, read-out: GI; in short: as §3
[25] = Cytotoxicity against human THP1 cells assessed as growth inhibition at 100 ug/ml measured after 48 hrs by MTT assay relative to control; type: toxicity, cell-based, THP-1; settings: read-out: GI
In short: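 MTT assay with 48 h compound exposure. THP-1 macrophages made by 24 h PMA treatment. Each concentration tested in triplicate in one experiment. % cytotoxicity = (control−test)/(control−blank)×100, with control = cells + DMSO and blank = medium without cells. IC50 from % survival versus concentration plots.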

[26] = Selectivity index, ratio of GI50 for human THP1 cells to MIC for Mycobacterium tuberculosis H37Ra ATCC 25177 at dormant stage; type: toxicity, cell-based, THP-1; settings: read-out: Selectivity Index
In short: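 SI is the cell-line GI50 divided by the dormant-stage mycobacterial MIC. […] THP-1 macrophages were PMA-differentiated for 24 h.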

[27] = Antifungal activity against Fusarium oxysporum NCIM 1332 by standard agar method; type: functional; in short: as §2
Staphylococcus aureus = assay: Antibacterial activity against of Staphylococcus aureus NCIM 2010 measured after 12 hrs; type: functional; settings: NCIM 2010, 12 h; in short: as §3

Row | SMILES | inhibition of growth at 1.56 µg/mL [1] | inhibition of growth at 3.13 µg/mL [2] | MIC (Candida albicans) | inhibition of growth at 10 µg/mL (Pseudomonas fluorescens [3]) | MIC (Bacillus subtilis [4]) | inhibition of growth at 3 µg/mL (Escherichia coli [5]) | MIC [6] | IC50 [7] | IC90 [7] | inhibition of growth at 30 µg/mL [8] | inhibition of growth at 6.25 µg/mL [9] | inhibition of growth at 3 µg/mL (Pseudomonas fluorescens [10]) | inhibition of growth at 10 µg/mL (Escherichia coli [11]) | inhibition of growth at 100 µg/mL [12] | GI50 at 48 h [13] | inhibition of growth at 100 µg/mL [14] | inhibition of growth at 3.13 µg/mL [15] | inhibition of growth at 50 µg/mL [16] | inhibition of growth at 10 µg/mL [17] | inhibition of growth at 25 µg/mL [18] | other results
1 | Cc1cccc2cc(/C=C3\SC(=S)NC3=O)c(Cl)nc12 | -20.5% | -17.7% | 200 µg/mL (≈ 623 µM) | 22.9% | > 30 µg/mL | 26.2% | 100 µg/mL (≈ 312 µM) | 4.8 µg/mL (≈ 15 µM) | 18.2 µg/mL (≈ 56.7 µM) | 60.5% | 87.8% | 16.9% | 27.5% | 93.2% | > 100 µg/mL | 95% | 39.9% | 99.8% | -5.12% | 99.3% | inhibition of growth at 0.78 µg/mL [19]: -28.7%; IC50 [20]: 7.6 µg/mL (≈ 23.7 µM); IC90 [20]: 12.9 µg/mL (≈ 40.2 µM); inhibition of growth at 25 µg/mL [21]: 101%; inhibition of growth at 100 µg/mL [22]: 113%; inhibition of growth at 3.13 µg/mL [23]: -5.18%; inhibition of growth at 3 µg/mL (Bacillus subtilis [24]): 3.54%; inhibition at 48 h, 100 ug/ml [25]: 13.2%; selectivity ratio [26]: 7.8; MIC [27]: 200 µg/mL (≈ 623 µM); MIC (Staphylococcus aureus): > 30 µg/mL
2 | CCOc1ccc2nc(Cl)c(/C=C3\SC(=S)NC3=O)cc2c1 | 75.5% | 99.4% | 125 µg/mL (≈ 356 µM) | 41% | 28.4 µg/mL (≈ 80.9 µM) | 64.7% | 50 µg/mL (≈ 143 µM) | 1.9 µg/mL (≈ 5.42 µM) | 2.8 µg/mL (≈ 7.98 µM) | 94.5% | 101% | 50.2% | 77.2% | 96.8% | > 100 µg/mL | 99.5% | 94.8% | 93% | 93.5% | 98.6% | inhibition of growth at 0.78 µg/mL [19]: -51.8%; IC50 [20]: 2.3 µg/mL (≈ 6.56 µM); IC90 [20]: 3.5 µg/mL (≈ 9.98 µM); inhibition of growth at 25 µg/mL [21]: 100%; inhibition of growth at 100 µg/mL [22]: 111%; inhibition of growth at 3.13 µg/mL [23]: 100%; inhibition of growth at 3 µg/mL (Bacillus subtilis [24]): -34%; inhibition at 48 h, 100 ug/ml [25]: 28.6%; selectivity ratio [26]: 28.6; MIC [27]: 150 µg/mL (≈ 428 µM); MIC (Staphylococcus aureus): > 30 µg/mL
